Results as given in ChEMBL document CHEMBL4138282, “An Anti-Inflammatory PPAR-γ Agonist from the Jellyfish-Derived Fungus Penicillium chrysogenum J08NF-4” (J Nat Prod, 2018).
Blank lines part the entries; values can stand above or below the compound they belong to. Activity calls are given as the source filed them. The rule behind the calls is not given here.

How the values were obtained:
Format in all cases: cell-based
[1] = Cytotoxicity against rat Ac2F cells assessed as reduction in cell viability up to 50 uM after 24 hrs by WST assay
In short: (§1)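 Cells in high-glucose DMEM/10% heat-inactivated FBS with penicillin-streptomycin at 37 °C, 5% CO2; seeded 12 h, then exposed to compound for 24 h. WST reagent 1 h at 37 °C, absorbance at 450 nm.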

RAW264.7 = test: Cytotoxicity against mouse RAW264.7 cells assessed as reduction in cell viability up to 50 uM after 24 hrs by WST assay; settings: raw264.7, 24 h; in short: as §1
[2] = target: T1, Peroxisome proliferator-activated receptor gamma (Homo sapiens) (UniProt P37231); test: Agonist activity at full length human flag-tagged PPARgamma1 […] expressed in rat Ac2F cells coexpressing PPRE-X3-TK after 6 hrs by one-glo luciferase reporter gene assay
T1 sequence (whole entry): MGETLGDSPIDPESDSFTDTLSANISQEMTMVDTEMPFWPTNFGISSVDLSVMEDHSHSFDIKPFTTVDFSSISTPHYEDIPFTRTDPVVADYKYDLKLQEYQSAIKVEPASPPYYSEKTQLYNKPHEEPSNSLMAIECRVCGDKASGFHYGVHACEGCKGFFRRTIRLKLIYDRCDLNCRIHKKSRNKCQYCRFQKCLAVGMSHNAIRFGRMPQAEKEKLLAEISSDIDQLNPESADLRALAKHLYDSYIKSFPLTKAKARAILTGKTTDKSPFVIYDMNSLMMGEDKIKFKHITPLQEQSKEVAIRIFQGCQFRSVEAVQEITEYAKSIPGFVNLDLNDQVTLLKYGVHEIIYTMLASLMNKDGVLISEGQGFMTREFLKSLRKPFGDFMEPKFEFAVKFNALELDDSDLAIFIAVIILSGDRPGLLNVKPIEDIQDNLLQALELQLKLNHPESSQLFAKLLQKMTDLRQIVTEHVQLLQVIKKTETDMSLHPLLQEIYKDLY
In short: (§2)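 Rat Ac2F cells at 70–80% confluence transfected by Lipofectamine 2000 with PPRE-X3-TK-luc (1 μg/well) plus pFlag-PPAR-γ1 or pcDNA3 (0.1 μg/well), 4 h, then 10 h in complete medium. Compound (5, 10, 20 μM) or rosiglitazone 5 μM added for 6 h in serum-free medium; ONE-Glo luminescence as fold of control, n = 3.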

[3] = target: T1, Peroxisome proliferator-activated receptor gamma (Homo sapiens); test: Agonist activity at full length human flag-tagged PPARgamma1 […] expressed in rat Ac2F cells coexpressing PPRE-X3-TK at 20 uM after 6 hrs by one-glo luciferase reporter gene assay relative to control; in short: as §2
[4] = target: T2, Peroxisome proliferator-activated receptor gamma (Mus musculus) (UniProt P37238); test: Agonist activity at PPARgamma in mouse RAW264.7 cells assessed as increase in protein expression level in nuclear fractions at 30 uM after 24 hrs by Western blot assay relative to control
T2 sequence (whole entry): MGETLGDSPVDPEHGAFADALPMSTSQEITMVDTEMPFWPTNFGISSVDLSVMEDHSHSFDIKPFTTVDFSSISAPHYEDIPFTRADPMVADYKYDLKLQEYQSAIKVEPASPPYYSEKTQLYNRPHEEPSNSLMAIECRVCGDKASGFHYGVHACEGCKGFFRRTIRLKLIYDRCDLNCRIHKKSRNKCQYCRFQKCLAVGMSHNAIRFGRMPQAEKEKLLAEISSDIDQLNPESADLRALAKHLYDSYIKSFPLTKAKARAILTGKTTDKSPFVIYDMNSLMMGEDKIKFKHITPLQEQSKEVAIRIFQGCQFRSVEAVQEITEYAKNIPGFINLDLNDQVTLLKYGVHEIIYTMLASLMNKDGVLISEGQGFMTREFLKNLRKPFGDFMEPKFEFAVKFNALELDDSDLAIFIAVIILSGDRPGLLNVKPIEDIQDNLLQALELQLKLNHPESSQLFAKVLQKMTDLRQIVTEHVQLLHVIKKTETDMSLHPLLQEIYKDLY
In short: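 Treated RAW 264.7 cells at 10 or 30 μM for 24 h, with rosiglitazone 10 or 30 μM as comparator. Nuclear fractions isolated by NE-PER extraction, protein by BCA, PPAR-γ by Western blot normalized to nuclear TFIIB; three independent experiments.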

[5] = target: T2, Peroxisome proliferator-activated receptor gamma (Mus musculus); test: Agonist activity at PPARgamma in LPS-stimulated mouse RAW264.7 cells assessed as inhibition of NF-kappaB p65 phosphorylation pretreated with compound for 1 hr followed by LPS stimulation for 30 mins by Western blot assay
In short: (§3)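 For the antagonist arm, GW9662 (10 μM) was added 1 h before. Phospho-p65 read by Western blot on 10% SDS-PAGE, β-actin reference; three independent experiments.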

[6] = target: T2, Peroxisome proliferator-activated receptor gamma (Mus musculus); test: Agonist activity at PPARgamma in LPS-stimulated mouse RAW264.7 cells assessed as inhibition of NF-kappaB p65 phosphorylation at 30 uM pretreated with compound for 1 hr followed by LPS stimulation for 30 mins by Western blot assay relative to control; in short: as §3
[7] = target: T2, Peroxisome proliferator-activated receptor gamma (Mus musculus); test: Agonist activity at PPARgamma in LPS-stimulated mouse RAW264.7 cells assessed as inhibition of NF-kappaB p65 phosphorylation at 30 uM pretreated with compound for 1 hr followed by LPS stimulation for 30 mins in presence of PPARgamma antagonist GW9662 by Western blot assay; in short: as §3
[8] = target: T2, Peroxisome proliferator-activated receptor gamma (Mus musculus); test: Agonist activity at PPARgamma in LPS-stimulated mouse RAW264.7 cells assessed as inhibition of NF-kappaB signaling by measuring reduction in iNOS mRNA level pretreated with compound for 1 hr followed by LPS stimulation for 6 hrs by RT-PCR analysis
In short: (§4)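 Trizol RNA, M-MLV cDNA, 27-cycle PCR, agarose gel with ethidium bromide stain; GAPDH as internal control. Three independent experiments.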

[9] = target: T2, Peroxisome proliferator-activated receptor gamma (Mus musculus); test: Agonist activity at PPARgamma in LPS-stimulated mouse RAW264.7 cells assessed as inhibition of NF-kappaB signaling by measuring reduction in COX2 mRNA level pretreated with compound for 1 hr followed by LPS stimulation for 6 hrs by RT-PCR analysis; in short: as §4
[10] = target: T2, Peroxisome proliferator-activated receptor gamma (Mus musculus); test: Agonist activity at PPARgamma in LPS-stimulated mouse RAW264.7 cells assessed as inhibition of NF-kappaB signaling by measuring reduction in TNFalpha mRNA level pretreated with compound for 1 hr followed by LPS stimulation for 6 hrs by RT-PCR analysis; in short: as §4
[11] = target: T2, Peroxisome proliferator-activated receptor gamma (Mus musculus); test: Agonist activity at PPARgamma in LPS-stimulated mouse RAW264.7 cells assessed as inhibition of NF-kappaB signaling by measuring reduction in IL-1beta mRNA level pretreated with compound for 1 hr followed by LPS stimulation for 6 hrs by RT-PCR analysis; in short: as §4
[12] = target: T2, Peroxisome proliferator-activated receptor gamma (Mus musculus); test: Agonist activity at PPARgamma in LPS-stimulated mouse RAW264.7 cells assessed as inhibition of NF-kappaB signaling by measuring reduction in IL-6 mRNA level pretreated with compound for 1 hr followed by LPS stimulation for 6 hrs by RT-PCR analysis; in short: as §4
[13] = target: T2, Peroxisome proliferator-activated receptor gamma (Mus musculus); test: Agonist activity at PPARgamma in LPS-stimulated mouse RAW264.7 cells assessed as inhibition of NF-kappaB signaling by measuring reduction in iNOS mRNA level at 50 uM pretreated with compound for 1 hr followed by LPS stimulation for 6 hrs by RT-PCR analysis relative to control; in short: as §4
[14] = target: T2, Peroxisome proliferator-activated receptor gamma (Mus musculus); test: Agonist activity at PPARgamma in LPS-stimulated mouse RAW264.7 cells assessed as inhibition of NF-kappaB signaling by measuring reduction in COX2 mRNA level at 50 uM pretreated with compound for 1 hr followed by LPS stimulation for 6 hrs by RT-PCR analysis relative to control; in short: as §4
[15] = target: T2, Peroxisome proliferator-activated receptor gamma (Mus musculus); test: Agonist activity at PPARgamma in LPS-stimulated mouse RAW264.7 cells assessed as inhibition of NF-kappaB signaling by measuring reduction in TNFalpha mRNA level at 50 uM pretreated with compound for 1 hr followed by LPS stimulation for 6 hrs by RT-PCR analysis relative to control; in short: as §4
[16] = target: T2, Peroxisome proliferator-activated receptor gamma (Mus musculus); test: Agonist activity at PPARgamma in LPS-stimulated mouse RAW264.7 cells assessed as inhibition of NF-kappaB signaling by measuring reduction in IL-1beta mRNA level at 50 uM pretreated with compound for 1 hr followed by LPS stimulation for 6 hrs by RT-PCR analysis relative to control; in short: as §4
[17] = target: T2, Peroxisome proliferator-activated receptor gamma (Mus musculus); test: Agonist activity at PPARgamma in LPS-stimulated mouse RAW264.7 cells assessed as inhibition of NF-kappaB signaling by measuring reduction in IL-6 mRNA level at 50 uM pretreated with compound for 1 hr followed by LPS stimulation for 6 hrs by RT-PCR analysis relative to control; in short: as §4
[18] = target: T2, Peroxisome proliferator-activated receptor gamma (Mus musculus); test: Agonist activity at PPARgamma in LPS-stimulated mouse RAW264.7 cells assessed as inhibition of NF-kappaB signaling by measuring reduction in iNOS protein level pretreated with compound for 1 hr followed by LPS stimulation measured after 24 hrs by Western blot analysis
[19] = target: T2, Peroxisome proliferator-activated receptor gamma (Mus musculus); test: Agonist activity at PPARgamma in LPS-stimulated mouse RAW264.7 cells assessed as inhibition of NF-kappaB signaling by measuring reduction in COX2 protein level pretreated with compound for 1 hr followed by LPS stimulation measured after 24 hrs by Western blot analysis
[20] = target: T2, Peroxisome proliferator-activated receptor gamma (Mus musculus); test: Agonist activity at PPARgamma in LPS-stimulated mouse RAW264.7 cells assessed as inhibition of NF-kappaB signaling by measuring reduction in NO production pretreated with compound for 1 hr followed by LPS stimulation measured after 24 hrs by Griess assay
In short: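 Supernatant mixed 1:1 with Griess reagent, 20 min at 37 °C in the dark, A520; nitrite quantified against 0–100 μM sodium nitrite standards.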

[21] = target: T2, Peroxisome proliferator-activated receptor gamma (Mus musculus); test: Agonist activity at PPARgamma in LPS-stimulated mouse RAW264.7 cells assessed as inhibition of NF-kappaB signaling by measuring reduction in IL-1beta production pretreated with compound for 1 hr followed by LPS stimulation measured after 24 hrs by ELISA
[22] = target: T2, Peroxisome proliferator-activated receptor gamma (Mus musculus); test: Agonist activity at PPARgamma in LPS-stimulated mouse RAW264.7 cells assessed as inhibition of NF-kappaB signaling by measuring reduction in IL-6 production pretreated with compound for 1 hr followed by LPS stimulation measured after 24 hrs by ELISA
[23] = target: T2, Peroxisome proliferator-activated receptor gamma (Mus musculus); test: Agonist activity at PPARgamma in LPS-stimulated mouse RAW264.7 cells assessed as inhibition of NF-kappaB signaling by measuring reduction in TNFalpha production pretreated with compound for 1 hr followed by LPS stimulation measured after 3 hrs by ELISA

Activity [2]: Dose-dependent effect | fold change (FC) [3]: 3 | fold change (FC) [4]: 1.8 | inhibition [5]: Dose-dependent effect | fold change (FC) [6]: 2.8 | inhibition [7]: inactive | inhibition [8]: Dose-dependent effect | inhibition [9]: Dose-dependent effect | inhibition [10]: Dose-dependent effect | inhibition [11]: Dose-dependent effect | inhibition [12]: Dose-dependent effect | fold change (FC) [13]: 5 | fold change (FC) [14]: 2 | fold change (FC) [15]: 2 | fold change (FC) [16]: 2.5 | fold change (FC) [17]: 5 | inhibition [18]: Dose-dependent effect | inhibition [19]: Dose-dependent effect | inhibition [20]: Dose-dependent effect | inhibition [21]: Dose-dependent effect | inhibition [22]: Dose-dependent effect | inhibition [23]: Dose-dependent effect
SMILES: COC(=O)CC/C(C)=C/CC/C(C)=C/Cc1cc(O)c(C)cc1O
Activity [1]: Non-Toxic | Activity (RAW264.7): Non-Toxic

fold change (FC) [4]: 2.3
SMILES: CN(CCOc1ccc(CC2SC(=O)NC2=O)cc1)c1ccccn1 (stereo not given)
